A selection: hits, their analogues and other compounds. The true share with any hit is near 3.5%.
MrgX1 PAM: human MrgX1 positive allosteric modulation, primary screen; Q96LB2; MrgX1-HEK293, Fluo-4 calcium flux, FDSS; stronger effect = higher value; B-score at 10 µM; actives 0.63% (n = 310,000); AID 588675;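 active = plate-corrected calcium response at least 3 library SD above typical, normal starting fluorescence, not activating the receptor alone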;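 also: compound read alongside a low EC10 to EC30 dose of BAM8-22 agonist; peak minus trough fluorescence over baseline measured at the second addition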
Target sequence (Q96LB2 whole entry, looked up): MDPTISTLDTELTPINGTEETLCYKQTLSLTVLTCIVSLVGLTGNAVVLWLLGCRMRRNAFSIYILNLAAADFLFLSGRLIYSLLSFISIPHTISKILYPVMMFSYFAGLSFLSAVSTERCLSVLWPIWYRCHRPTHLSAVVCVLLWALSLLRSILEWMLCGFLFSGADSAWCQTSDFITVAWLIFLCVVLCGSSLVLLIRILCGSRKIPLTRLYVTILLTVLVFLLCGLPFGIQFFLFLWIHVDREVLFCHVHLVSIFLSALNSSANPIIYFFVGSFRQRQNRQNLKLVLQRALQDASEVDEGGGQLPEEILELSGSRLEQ
MrgX1 antag: human MrgX1 receptor antagonism, primary screen; B-score at 10 µM; actives 1.3% (n = 310,000); AID 588676; MRGX1-HEK293 calcium flux, Fluo-4, BAM8-22 antagonism; stronger effect = lower value;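 active = calcium-response B-score plate-corrected more than 3 library SD below zero, starting fluorescence within 5 deviations, no agonist response on first addition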;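 also: peak minus trough fluorescence over baseline after final BAM8-22 challenge near maximal dose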
RGS4 block: inhibitors of human RGS4; HEK293 M3R/RGS4 inducible, Fluo-4 calcium flux; stronger effect = higher value; triggered by carbachol at its EC20; AID 463165; actives 0.45% (n = 310,000); B-score at 10 µM; P49798;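 active = B-score, a plate-corrected calcium signal, over three deviations above library mean, with baseline fluorescence within five deviations of library mean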;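 also: RGS4 expression induced by doxycycline in cells with stable M3 receptor; B-score is computed from the integrated fluorescence ratio over baseline after carbachol; higher B-score means a larger calcium signal and so more RGS4 inhibition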
Target sequence (P49798 whole entry, looked up): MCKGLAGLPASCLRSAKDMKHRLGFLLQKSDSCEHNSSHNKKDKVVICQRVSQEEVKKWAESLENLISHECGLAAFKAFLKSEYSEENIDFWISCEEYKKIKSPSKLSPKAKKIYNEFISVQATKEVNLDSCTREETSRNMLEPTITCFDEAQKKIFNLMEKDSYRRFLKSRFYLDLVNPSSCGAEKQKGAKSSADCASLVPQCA
MrgX1 agonist: activates human MrgX1 receptor signaling; Q96LB2; MrgX1-HEK293 cells, Fluo-4 calcium fluorescence, agonist mode; stronger effect = higher value; B-score at 10 µM; actives 0.44% (n = 310,000); AID 588627;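 active = calcium response B-score plate-corrected fluorescence ratio at least 3 library SD, with starting fluorescence B-score inside 5 SD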
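times = overnight plating, then 30 min 37 °C plus 30 min room-temperature dye loading | assay system = stable human MrgX1 HEK293 cell line | input = fifteen thousand cells per well | signal = kinetic calcium dye fluorescence, Fluo-4 NW | dosing = compound delivered in addition one of three | read-out = B-scored fluorescence response ratio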
RGS4 act: potentiators or activators of RGS4 | B-score at 10 µM | HEK293 M3R/inducible RGS4, carbachol calcium flux Fluo4; stronger effect = lower value | actives 0.92% (n = 310,000);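 active = B-score of the integrated calcium signal more than 4 SD below the library mean, with starting fluorescence not abnormally high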;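 also: negative B-score means reduced calcium response which marks RGS4 activation or potentiation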
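Material: M3R-expressing HEK293 line, RGS4 induced by doxycycline | Schedule: Overnight RGS4 induction, 30 min dye load 37 °C, 20 min compound RT | Measured by: Fluo4 fluorescence kinetic imaging of calcium | Read-out: Integrated calcium ratio converted to B score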
RGS4 block valid: RGS4 inhibitor validation; shares compounds with RGS4 block; HEK293 M3R/RGS4, carbachol calcium Fluo-4 fluorescence; carbachol added at its EC20; 0 = buffer wells, 100 = carbachol control; calcium response, % at 10 µM; actives 65% (n = 1,700);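 active = duplicate-averaged calcium response above the buffer-only control mean plus 5 SD of those controls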;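 also: integrated fluorescence ratio F max minus min over baseline F0; higher response in RGS4-induced cells means RGS4 inhibition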
M3R Ca ctr: checks RGS4 inhibitor effects in non-induced HEK293 M3R cells; shares compounds with RGS4 block; carbachol calcium Fluo-4; submaximal (EC20) carbachol stimulus; buffer wells 0%, carbachol control wells 100%; activity (percent), % at 10 µM; actives 20% (n = 1,900); AID 493000; call rule not given here;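 also: RGS4 induction absent so cells express M3R without RGS4; higher means more calcium signal and flags a non-specific hit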
M3R basal Ca ctr: signal in non-induced cells without carbachol, RGS4 inhibitor counter-screen | shares compounds with RGS4 block | HEK293 M3R/RGS4 non-induced, Fluo-4 calcium, no carbachol; normalised: buffer wells 0%, carbachol wells 100% | calcium response (agonist-mode artifact), % at 10 µM | actives 22% (n = 1,900) | AID 493001;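 active = duplicate-averaged calcium rise in uninduced cells above buffer wells' mean plus 5 SD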
Large screens that a line does not name were inactive (follow-up assays come after a bar, where shown).

O=C1NC(=O)C(=Cc2ccc(-c3ccc(Cl)cc3)o2)C(=O)N1	RGS4 block 14 | RGS4 block valid 16.0% | M3R Ca ctr inactive | M3R basal Ca ctr 8.5%
CCCCCCN1CCN(c2ccc(Cl)cc2)CC1	none
O=C1NC(=O)N(Cc2ccco2)C(=O)/C1=C/C=C/c1ccco1	RGS4 block 5.41, MrgX1 agonist 36.4 | RGS4 block valid inactive | M3R Ca ctr inactive | M3R basal Ca ctr inactive
O=C1/C(=C\c2ccncc2)N2CCC1CC2	none
Cc1ccc(/C=C2\C(=O)NC(=O)N(CCc3ccc(F)cc3)C2=O)o1	none | M3R Ca ctr inactive | M3R basal Ca ctr 8.5%
CN1CCc2cc(O)cc3c2[C@H]1Cc1ccc(O)c(O)c1-3	RGS4 block 7.31 | RGS4 block valid 30.5% | M3R Ca ctr inactive | M3R basal Ca ctr inactive
CCN(CC)c1ccc(C=C2C(=O)NC(=S)NC2=O)cc1	RGS4 block 36.3 | RGS4 block valid 56.0% | M3R Ca ctr 29.5% | M3R basal Ca ctr inactive
O=C1C2CCCC1C(N1CCCC1)CC2 (stereo not given)	none
O=c1[nH]c(=O)n(CCC2=CCCCC2)c(O)c1/C=N/Nc1cccc2ccccc12	RGS4 block 5.69 | RGS4 block valid 9.0% | M3R Ca ctr inactive | M3R basal Ca ctr inactive
O=C1NC(=O)N(c2ccccc2)C(=O)/C1=C\C=C\c1ccccc1	RGS4 block 16.1 | RGS4 block valid 114.5% | M3R Ca ctr 31.0% | M3R basal Ca ctr 24.5%
CN1C(=O)NC(=O)/C(=C/c2ccc([N+](=O)[O-])s2)C1=O	RGS4 block 7.21 | RGS4 block valid 14.5% | M3R Ca ctr inactive | M3R basal Ca ctr inactive
CC1(C)CN=C(NCc2ccccc2Cl)S1	none
COc1ccccc1CCNC(=O)CCC(=O)N1CC2C[C@@H](C1)Cn1c2cccc1=O	none
Cc1cc(/C=C2\C(=O)NC(=S)N(C)C2=O)c(C)n1C1CCCCC1	none
Cc1ccc(-c2cc(-c3ccc(C)cc3)[n+](C)o2)cc1	none
C[C@H]1CC[C@@H]2N(C1)C[C@H]1[C@@H]3C[C@H]4[C@@H](CC(=O)[C@H]5C[C@@H](O)CC[C@@]54C)[C@@H]3CC[C@H]1[C@]2(C)O	none
CN1C(=O)C(=Cc2ccc(N3CCOCC3)o2)C(=O)N(C)C1=O	none
CCN(CC)C(=O)Cn1cc(/C=C2\C(=O)NC(=O)N(c3ccccc3F)C2=O)c2ccccc21	RGS4 block 6.59, MrgX1 agonist 26.8 | RGS4 block valid 37.5% | M3R Ca ctr inactive | M3R basal Ca ctr 429.5%
O=C1NC(=O)N(Cc2ccccc2)C(=O)/C1=C\C=C\c1ccco1	RGS4 block 5.45, MrgX1 agonist 28 | RGS4 block valid 19.0% | M3R Ca ctr inactive | M3R basal Ca ctr 15.0%
CC12CN3CN(C1)CC(C)(C3)C2=NO	RGS4 block 5.2 | RGS4 block valid inactive | M3R Ca ctr inactive | M3R basal Ca ctr inactive
O=C1NC(=O)C(=Cc2ccc(Sc3ccccc3)o2)C(=O)N1	RGS4 block 9.93 | RGS4 block valid 5.0% | M3R Ca ctr inactive | M3R basal Ca ctr 29.0%
CNc1cc(Cl)c2nonc2c1[N+](=O)[O-]	RGS4 block 17.2 (no result: MrgX1 PAM, MrgX1 antag, MrgX1 agonist) | RGS4 block valid 53.5% | M3R Ca ctr inactive | M3R basal Ca ctr inactive
COc1ccc(C2=CC(c3ccc(OC)c(OC)c3)c3c(c4ccccc4oc3=O)O2)cc1OC (stereo not given)	none
O=c1[nH]c(=S)n(Cc2ccc(F)cc2)c(O)c1/C=N/N1CCCCCC1	none
C/C(=C\c1ccc(N(C)C)cc1)[N+](=O)[O-]	RGS4 block 7.61 | RGS4 block valid 23.5% | M3R Ca ctr 62.5% | M3R basal Ca ctr 14.5%
Cc1ccc(CN(Cc2ccccc2)C(=S)NCC(=O)N2CCC3(CC2)OCCO3)o1	none

Screening results deposited in PubChem BioAssay by Johns Hopkins Ion Channel Center.
